Blank lines part the entries; values can stand above or below the molecule they belong to.
Columns and labels:
[1] = biological target: T1, Leukotriene A-4 hydrolase (Homo sapiens, UniProt P09960); assay: Inhibition of amidase activity of LTA4 hydrolase purified from human leukocytes
T1 sequence (P09960 whole entry): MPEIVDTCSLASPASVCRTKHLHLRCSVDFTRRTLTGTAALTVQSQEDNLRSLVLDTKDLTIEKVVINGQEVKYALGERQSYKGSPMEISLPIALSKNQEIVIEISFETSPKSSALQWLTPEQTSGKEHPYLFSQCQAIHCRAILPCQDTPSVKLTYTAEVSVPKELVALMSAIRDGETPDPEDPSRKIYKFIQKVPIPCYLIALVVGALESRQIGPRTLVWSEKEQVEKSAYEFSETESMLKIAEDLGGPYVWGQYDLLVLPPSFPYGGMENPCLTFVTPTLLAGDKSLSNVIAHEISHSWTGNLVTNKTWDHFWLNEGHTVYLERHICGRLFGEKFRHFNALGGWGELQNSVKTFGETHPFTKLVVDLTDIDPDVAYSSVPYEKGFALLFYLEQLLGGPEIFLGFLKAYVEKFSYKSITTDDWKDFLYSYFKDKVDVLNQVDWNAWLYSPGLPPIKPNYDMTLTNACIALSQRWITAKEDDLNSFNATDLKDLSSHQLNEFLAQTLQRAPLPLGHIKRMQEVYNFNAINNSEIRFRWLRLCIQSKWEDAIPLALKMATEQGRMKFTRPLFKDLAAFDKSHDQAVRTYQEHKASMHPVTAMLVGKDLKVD

Cytosol aminopeptidase = Cytosol aminopeptidase (Homo sapiens, UniProt P28838); assay: Inhibitory concentration against cytosolic leucine aminopeptidase
[2] = biological target: T2, Leukotriene A-4 hydrolase (Homo sapiens) (UniProt P09960); assay: Kinetic parameter kcat against LTA4 hydrolase purified from human leukocytes
T2 sequence (whole entry): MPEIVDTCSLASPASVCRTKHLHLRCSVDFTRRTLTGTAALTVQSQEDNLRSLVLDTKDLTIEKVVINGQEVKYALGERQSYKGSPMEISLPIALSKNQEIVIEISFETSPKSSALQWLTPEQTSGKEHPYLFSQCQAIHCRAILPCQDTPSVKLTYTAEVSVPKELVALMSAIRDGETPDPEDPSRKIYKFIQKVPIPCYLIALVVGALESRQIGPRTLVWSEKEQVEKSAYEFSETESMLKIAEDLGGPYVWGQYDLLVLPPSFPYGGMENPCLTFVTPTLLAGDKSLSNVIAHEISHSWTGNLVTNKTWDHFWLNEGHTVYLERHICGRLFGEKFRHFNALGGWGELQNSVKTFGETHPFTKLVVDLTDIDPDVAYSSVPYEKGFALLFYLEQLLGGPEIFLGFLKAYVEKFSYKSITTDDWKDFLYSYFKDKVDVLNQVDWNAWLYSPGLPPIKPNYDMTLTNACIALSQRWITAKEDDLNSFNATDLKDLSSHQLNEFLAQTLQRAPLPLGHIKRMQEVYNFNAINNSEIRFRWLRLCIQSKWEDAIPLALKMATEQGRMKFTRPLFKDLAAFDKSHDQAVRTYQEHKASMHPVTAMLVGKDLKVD
Procedure, shortened: (§1)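 Amino acid amides tested as substrates in 50 mM Tris-Cl, pH 7.6, with 0.1 M NaCl. p-Nitroaniline release read at 410 nm using ε 8850 M⁻¹ cm⁻¹.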

[3] = Ratio kcat /Km ([…]/M 1/s); parameters: scale not given here
[4] = biological target: T1, Leukotriene A-4 hydrolase; assay: Ability at 1 mM to inhibit amidase activity of LTA4 hydrolase (1.4 ug) purified from human leukocytes; NI=No inhibition
Procedure, shortened: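 Human leukocyte enzyme (1.4 μg) in 0.05 M Tris-HCl, pH 8.0, with 1.5 mM L-alanyl p-nitroanilide as substrate. Inhibitor tested at 1 mM; thiol compounds assayed with 5 mM DTT. p-Nitroaniline release followed spectrophotometrically at 405 nm.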

[5] = substrate: NCCCC[C@H](N)C(=O)Nc1ccc([N+](=O)[O-])cc1; assay: (§2) Kinetic parameter (Km) for hydrolysis of LTA4 hydrolase purified from human leukocytes; procedure, shortened: as §1
[6] = substrate: C[C@H](N)C(=O)Nc1ccc([N+](=O)[O-])cc1; assay: as §2; procedure, shortened: as §1
[7] = substrate: NC(N)=NCCC[C@H](N)C(=O)Nc1ccc([N+](=O)[O-])cc1; assay: as §2; procedure, shortened: as §1
[8] = substrate: C[C@@H](N)C(=O)Nc1ccc([N+](=O)[O-])cc1; assay: (§3) Kinetic parameter Vmax against LTA4 hydrolase purified from human leukocytes was determined; procedure, shortened: as §1
[9] = substrate: NCCCC[C@H](N)C(=O)Nc1ccc([N+](=O)[O-])cc1; assay: as §3; procedure, shortened: as §1
[10] = substrate: C[C@H](N)C(=O)Nc1ccc([N+](=O)[O-])cc1; assay: as §3; procedure, shortened: as §1
[11] = substrate: NC(N)=NCCC[C@H](N)C(=O)Nc1ccc([N+](=O)[O-])cc1; assay: as §3; procedure, shortened: as §1

Sequence of Cytosol aminopeptidase (P28838 whole entry): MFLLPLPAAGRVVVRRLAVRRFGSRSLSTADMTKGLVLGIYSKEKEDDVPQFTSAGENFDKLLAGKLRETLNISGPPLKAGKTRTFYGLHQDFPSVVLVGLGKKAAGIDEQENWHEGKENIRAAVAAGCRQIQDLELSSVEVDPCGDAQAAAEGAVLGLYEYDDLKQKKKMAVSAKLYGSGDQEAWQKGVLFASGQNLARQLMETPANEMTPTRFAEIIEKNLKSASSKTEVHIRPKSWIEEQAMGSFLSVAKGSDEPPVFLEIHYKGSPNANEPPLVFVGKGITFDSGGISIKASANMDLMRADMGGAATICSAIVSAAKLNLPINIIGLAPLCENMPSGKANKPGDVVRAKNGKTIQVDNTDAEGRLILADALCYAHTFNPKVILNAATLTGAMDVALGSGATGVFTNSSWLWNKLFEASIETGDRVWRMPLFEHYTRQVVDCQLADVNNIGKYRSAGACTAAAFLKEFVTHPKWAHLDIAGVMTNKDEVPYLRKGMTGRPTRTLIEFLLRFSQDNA

IC50 [1]: > 100 µM
Molecule: CC(C)C[C@H](/N=C(\S)[C@H](O)[C@H](N)Cc1ccccc1)C(=O)O

IC50 [1]: > 1000 µM
Molecule: CCOC(=O)CC(F)(F)C(=O)c1[nH]cnc1C

IC50 [1]: > 100 µM
Molecule: N[C@@H](Cc1ccccc1)[C@H](O)C(=O)NCc1ccccc1

IC50 [1]: > 100 µM
Molecule: CC(C)C[C@H](/N=C(\S)[C@@H](O)[C@H](N)Cc1ccccc1)C(=O)O

IC50 (Cytosol aminopeptidase): 80 µM
Molecule: N[C@@H](Cc1ccc(OCc2ccccc2)cc1)[C@H](O)C(=O)OCc1ccccc1

k cat [2]: 0.6 s⁻¹
Ratio [3]: 0.0012
Molecule: C[C@H](N)C(=O)Nc1ccc([N+](=O)[O-])cc1

IC50 [1]: > 100 µM
Molecule: CC(C)C[C@H](/N=C(\S)[C@H](O)[C@@H](N)Cc1ccccc1)C(=O)O

IC50 [1]: > 250 µM
Molecule: CC(C)C[C@H](NC(=O)C(S)C(N)Cc1ccccc1)C(=O)O (stereo not given in full)

IC50 [1]: 20 µM
Molecule: N[C@@H](Cc1ccccc1)[C@H](O)C(=O)OCc1ccccc1

Molecule: NC(Cc1ccccc1)P(=O)(O)NCC(=O)O (stereo not given)
IC50 [1]: > 100 µM

k cat [2]: 0.15 s⁻¹
Ratio [3]: 0.0005
Molecule: CC(C)C[C@H](N)C(=O)Nc1ccc([N+](=O)[O-])cc1

Molecule: N[C@H](CS)Cc1ccc(OCc2ccccc2)cc1
IC50 (Cytosol aminopeptidase): > 50 µM

k cat [2]: 0.035 s⁻¹
Ratio [3]: 0.00035
Molecule: NCCCC[C@H](N)C(=O)Nc1ccc([N+](=O)[O-])cc1

IC50 [4]: Not Active
Molecule: COC(=O)[C@@H](O)[C@H](N)Cc1ccccc1

k cat [2]: 0.15 s⁻¹
Ratio [3]: 0.0015
Molecule: O=C(Nc1ccc([N+](=O)[O-])cc1)[C@@H]1CCCN1

Molecule: COC(=O)C(S)C(N)Cc1ccccc1 (stereo not given)
IC50 [1]: 250 µM

IC50 (Cytosol aminopeptidase): 50 µM
Molecule: COC(=O)C(=O)[C@@H](N)Cc1ccc(OCc2ccccc2)cc1

IC50 (Cytosol aminopeptidase): > 100 µM
Molecule: N[C@@H](Cc1ccc(OCc2ccccc2)cc1)C(=O)C(=O)OCc1ccccc1

IC50 [4]: Not Active
Molecule: COC(=O)[C@H](O)[C@H](N)Cc1ccccc1

IC50 [4]: Not Active
Molecule: N[C@H](Cc1ccccc1)[C@H](O)C(=O)O

k cat [2]: 0.68 s⁻¹
Ratio [3]: 0.09
Molecule: CCCCC/C=C\C\C=C/C=C/C=C/[C@@H]1O[C@H]1CCCC(=O)O

k cat [2]: 0.15 s⁻¹
Ratio [3]: 0.00075
Molecule: NC(N)=NCCC[C@H](N)C(=O)Nc1ccc([N+](=O)[O-])cc1

B1: Leukotriene A-4 hydrolase (Homo sapiens), P09960 (protein)
chain: MPEIVDTCSLASPASVCRTKHLHLRCSVDFTRRTLTGTAALTVQSQEDNLRSLVLDTKDLTIEKVVINGQEVKYALGERQSYKGSPMEISLPIALSKNQEIVIEISFETSPKSSALQWLTPEQTSGKEHPYLFSQCQAIHCRAILPCQDTPSVKLTYTAEVSVPKELVALMSAIRDGETPDPEDPSRKIYKFIQKVPIPCYLIALVVGALESRQIGPRTLVWSEKEQVEKSAYEFSETESMLKIAEDLGGPYVWGQYDLLVLPPSFPYGGMENPCLTFVTPTLLAGDKSLSNVIAHEISHSWTGNLVTNKTWDHFWLNEGHTVYLERHICGRLFGEKFRHFNALGGWGELQNSVKTFGETHPFTKLVVDLTDIDPDVAYSSVPYEKGFALLFYLEQLLGGPEIFLGFLKAYVEKFSYKSITTDDWKDFLYSYFKDKVDVLNQVDWNAWLYSPGLPPIKPNYDMTLTNACIALSQRWITAKEDDLNSFNATDLKDLSSHQLNEFLAQTLQRAPLPLGHIKRMQEVYNFNAINNSEIRFRWLRLCIQSKWEDAIPLALKMATEQGRMKFTRPLFKDLAAFDKSHDQAVRTYQEHKASMHPVTAMLVGKDLKVD
Km [5]: 100 µM
Km [6]: 500 µM
Km [7]: 200 µM
Vmax (nM min-1 mg-1) [8]: 0
Vmax (nM min-1 mg-1) [9]: 30
Vmax (nM min-1 mg-1) [10]: 530
Vmax (nM min-1 mg-1) [11]: 135
